Test [1] deals with CDK4/Cyclin D3 (Homo sapiens) (UniProt P11802+P30281). Nature of the test: Inhibition of recombinant full-length human CDK4/cyclinD3 at 1 uM using Rb fragment as substrate measured after 40 mins in presence of [gamma33P]ATP by scintillation counting method relative to control. Format: protein-complex assay. The method in brief:
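Percent inhibition of kinase activity at a single compound concentration, measured by the outsourced Eurofins KinaseProfiler panel. Values are the mean of two independent experiments.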

Test [2] concerns MDA-MB-231. Briefly: Antiproliferative activity against human MDA-MB-231 cells assessed as inhibition of cell viability after 72 hrs by CCK-8 assay. Type of test: functional, cell-based. The following applies: MDA-MB-231, 72 h. The gist of the method: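 Cells kept at 37 °C, 5% CO2 in DMEM or RPMI-1640 with 10% FBS and 1% penicillin/streptomycin, then seeded at 3000 cells/well (adherent) or 10,000 cells/well (suspension). Exposed to a range of concentrations for 72 h. CCK-8 added for 1-4 h before reading A450. […] Three independent experiments.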
(Formazan colour is commonly taken as a measure of viable cells.)

In test [3] the test system is A549. Briefly: Induction of apoptosis in human A549 cells assessed as necrotic cells at 1 uM after 48 hrs by AnnexinV-FITC/PI staining-based flow cytometric analysis (reference value: 0.664%). Format: functional. For orientation: A flow cytometer gives signals particle by particle.
Test [4] deals with NCI-H1299. Briefly: Induction of apoptosis in human H1299 cells assessed as reduction in Bcl-2 level at 0.25 to 1 uM after 24 hrs by Western blot analysis. Format: functional, cell-based. The method in brief: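 A549 or H1299 cells exposed to the indicated concentrations for 24 h. Protein extracts then immunoblotted for apoptosis-pathway proteins (Bcl2, Bim, cleaved caspase 3).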
A general note: Immunoblotting shows a protein as a band on a membrane.

Test [5] deals with NCI-H1299. Briefly: Antitumour activity against human H1299 cells xenografted in Balb/c mouse assessed as inhibition of Rb phosphorylation at Ser 780 residue at 20 to 80 mg/kg, po administered for 3 weeks by […] based light microscopic analysis. Format: functional, organism-based. The method in brief: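 Tumours came from the H1299 oral-dosing xenograft run for 3 weeks. Formalin-fixed, paraffin-embedded 5-µm sections were deparaffinized and rehydrated. Primary antibodies (CDK9, cyclin T1, p-Rb Ser780, RNAPII CTD Ser5, Oct4) used at 1:100 overnight at 4 °C. Biotinylated secondary for 1 h at room temperature, then ABC-peroxidase/DAB, hematoxylin counterstain and light microscopy.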

Test [6] has as its system Tyrosine-protein kinase ABL1 (Homo sapiens), P00519 [Y253F]. Nature of the test: Inhibition of recombinant human Abl Y253F mutant (27 to end residues) at 1 uM using EAIYAAPFAKKK as substrate measured after 40 mins in presence of [gamma33P]ATP by scintillation counting method relative to control.
The target in test [7] is MAPK/MAK/MRK overlapping kinase (Homo sapiens) (UniProt Q9UQ07). Nature of the test: Inhibition of recombinant human MOK (1 to 343 residues) at 1 uM using RSRSRSRSRSRSRSR as substrate measured after 40 mins in presence of [gamma33P]ATP by scintillation counting method relative to control.
Test [8] addresses Calcium/calmodulin-dependent protein kinase type IV (Homo sapiens) (UniProt Q16566). Nature of the test: Inhibition of recombinant full-length human CaMK4 at 1 uM using calmodulin as substrate measured after 40 mins in presence of [gamma33P]ATP by scintillation counting method relative to control.
The target of test [9] is CDK6/cyclin D3 (Homo sapiens) (UniProt P30281+Q00534). Nature of the test: Inhibition of recombinant full-length human CDK6/cyclinD3 at 1 uM using Histone H1 as substrate measured after 40 mins in presence of [gamma33P]ATP by scintillation counting method relative to control. Format: protein-complex assay.
Test [10] has as its target Cyclin-dependent kinase-like 3 (Homo sapiens) (UniProt Q8IVW4). Nature of the test: Inhibition of human full length recombinant human CDKL3 at 1 uM using RRRFRPASPLRGP as substrate measured after 120 mins in presence of [gamma33P]ATP by scintillation counting method relative to control.
Test [11] is filed under the species Homo sapiens. Briefly: Inhibition of recombinant full-length human pkb-alpha S478G mutant at 1 uM using GRPRTSSFAEGKK as substrate measured after 40 mins in presence of [gamma33P]ATP by scintillation counting method relative to control.
In test [12] the target is Ephrin type-A receptor 2 (Homo sapiens) (UniProt P29317). Briefly: Inhibition of recombinant human EphA2 (596 to 900 residues) at 1 uM using poly(Glu, Tyr) 4:1 as substrate measured after 40 mins in presence of [gamma33P]ATP by scintillation counting method relative to control.
Test [13] addresses Protein kinase C theta type (Homo sapiens) (UniProt Q04759). Briefly: Inhibition of recombinant full-length human PKCtheta at 1 uM using histone H1as substrate measured after 40 mins in presence of [gamma33P]ATP by scintillation counting method relative to control.
In test [14] the target is Eukaryotic translation initiation factor 2-alpha kinase 1 (Homo sapiens) (UniProt Q9BQI3). Briefly: Inhibition of recombinant human HRI (140 to end residues) at 1 uM using RSRSRSRSRSRSRSR as substrate measured after 120 mins in presence of [gamma33P]ATP by scintillation counting method relative to control.
Eukaryotic translation initiation factor 2-alpha kinase 1 (Homo sapiens), sequence (Q9BQI3 whole entry): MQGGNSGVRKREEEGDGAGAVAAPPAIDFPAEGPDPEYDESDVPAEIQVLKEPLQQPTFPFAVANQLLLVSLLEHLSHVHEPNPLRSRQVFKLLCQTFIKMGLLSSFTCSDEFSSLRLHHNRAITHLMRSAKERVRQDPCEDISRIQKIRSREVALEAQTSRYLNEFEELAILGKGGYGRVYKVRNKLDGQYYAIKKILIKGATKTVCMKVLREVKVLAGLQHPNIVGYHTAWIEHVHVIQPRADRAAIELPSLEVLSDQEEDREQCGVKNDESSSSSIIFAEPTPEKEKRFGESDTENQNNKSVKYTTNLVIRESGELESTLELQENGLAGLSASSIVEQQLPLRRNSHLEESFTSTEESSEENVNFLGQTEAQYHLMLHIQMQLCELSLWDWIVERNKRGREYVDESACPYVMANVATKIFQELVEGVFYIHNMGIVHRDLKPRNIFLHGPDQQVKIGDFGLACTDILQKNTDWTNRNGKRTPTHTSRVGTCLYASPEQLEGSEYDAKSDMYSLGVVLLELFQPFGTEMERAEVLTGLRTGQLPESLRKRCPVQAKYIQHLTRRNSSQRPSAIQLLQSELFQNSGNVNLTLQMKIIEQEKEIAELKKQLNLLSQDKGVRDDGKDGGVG
Test [15] addresses Inhibitor of nuclear factor kappa-B kinase subunit alpha (Homo sapiens) (UniProt O15111). Nature of the test: Inhibition of human full length recombinant IKKalpha at 1 uM using peptide as substrate incubated for 40 mins in presence of [gamma-33P]ATP at Km concentration by radiometric assay relative to control.
Test [16] concerns Angiopoietin-1 receptor (Homo sapiens), Q02763 [Q939H,Q940H,R849W]. Briefly: Inhibition of human Tie2 Q939H/Q940H/R849W mutant (771 to end residues) at 1 uM using EFPIYDFLPAKKK as substrate measured after 40 mins in presence of [gamma33P]ATP by scintillation counting method relative to control. The gist of the method: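 Single-point inhibition at 1 µM was measured in the Eurofins KinaseProfiler panel. Values are the mean of two independent experiments.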

The target in test [17] is Serine/threonine-protein kinase ULK1 (Homo sapiens) (UniProt O75385). Nature of the test: Inhibition of human ULK1 (1 to 314 residues) at 1 uM using casein as substrate measured after 40 mins in presence of [gamma33P]ATP by scintillation counting method relative to control.
Serine/threonine-protein kinase ULK1 (Homo sapiens), sequence (O75385 whole entry, the tested form may be a part): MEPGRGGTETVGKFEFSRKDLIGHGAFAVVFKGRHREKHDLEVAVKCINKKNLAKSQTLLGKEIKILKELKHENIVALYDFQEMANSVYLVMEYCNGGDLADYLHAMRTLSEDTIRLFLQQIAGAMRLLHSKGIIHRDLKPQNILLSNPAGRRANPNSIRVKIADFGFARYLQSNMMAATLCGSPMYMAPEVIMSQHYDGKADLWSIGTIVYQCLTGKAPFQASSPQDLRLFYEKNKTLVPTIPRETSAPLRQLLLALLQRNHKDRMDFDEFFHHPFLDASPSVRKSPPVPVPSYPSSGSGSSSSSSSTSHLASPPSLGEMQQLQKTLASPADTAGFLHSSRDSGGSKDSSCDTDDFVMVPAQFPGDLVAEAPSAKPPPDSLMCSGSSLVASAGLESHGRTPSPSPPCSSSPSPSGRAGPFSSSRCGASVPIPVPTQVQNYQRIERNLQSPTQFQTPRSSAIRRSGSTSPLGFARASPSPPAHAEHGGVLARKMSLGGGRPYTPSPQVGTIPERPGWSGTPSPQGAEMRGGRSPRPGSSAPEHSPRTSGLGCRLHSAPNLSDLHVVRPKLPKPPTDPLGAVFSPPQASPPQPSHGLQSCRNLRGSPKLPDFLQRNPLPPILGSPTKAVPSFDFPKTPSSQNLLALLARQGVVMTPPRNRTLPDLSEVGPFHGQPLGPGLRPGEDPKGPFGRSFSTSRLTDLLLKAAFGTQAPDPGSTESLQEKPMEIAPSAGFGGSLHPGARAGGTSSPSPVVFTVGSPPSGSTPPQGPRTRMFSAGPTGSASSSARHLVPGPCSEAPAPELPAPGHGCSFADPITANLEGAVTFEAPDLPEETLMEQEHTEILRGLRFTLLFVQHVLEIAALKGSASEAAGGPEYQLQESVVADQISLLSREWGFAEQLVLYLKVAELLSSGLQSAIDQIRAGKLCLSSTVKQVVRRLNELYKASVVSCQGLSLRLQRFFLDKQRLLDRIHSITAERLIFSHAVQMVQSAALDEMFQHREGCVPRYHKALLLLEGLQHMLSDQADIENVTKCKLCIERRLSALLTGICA
In test [18] the target is Serine/threonine-protein kinase 10 (Homo sapiens) (UniProt O94804). Briefly: Inhibition of recombinant human LOK (1 to 348 residues) at 1 uM using RLGRDKYKTLRQIRQ as substrate measured after 40 mins in presence of [gamma33P]ATP by scintillation counting method relative to control.
Serine/threonine-protein kinase 10 (Homo sapiens), sequence (O94804 whole entry, looked up, the tested form may be a part): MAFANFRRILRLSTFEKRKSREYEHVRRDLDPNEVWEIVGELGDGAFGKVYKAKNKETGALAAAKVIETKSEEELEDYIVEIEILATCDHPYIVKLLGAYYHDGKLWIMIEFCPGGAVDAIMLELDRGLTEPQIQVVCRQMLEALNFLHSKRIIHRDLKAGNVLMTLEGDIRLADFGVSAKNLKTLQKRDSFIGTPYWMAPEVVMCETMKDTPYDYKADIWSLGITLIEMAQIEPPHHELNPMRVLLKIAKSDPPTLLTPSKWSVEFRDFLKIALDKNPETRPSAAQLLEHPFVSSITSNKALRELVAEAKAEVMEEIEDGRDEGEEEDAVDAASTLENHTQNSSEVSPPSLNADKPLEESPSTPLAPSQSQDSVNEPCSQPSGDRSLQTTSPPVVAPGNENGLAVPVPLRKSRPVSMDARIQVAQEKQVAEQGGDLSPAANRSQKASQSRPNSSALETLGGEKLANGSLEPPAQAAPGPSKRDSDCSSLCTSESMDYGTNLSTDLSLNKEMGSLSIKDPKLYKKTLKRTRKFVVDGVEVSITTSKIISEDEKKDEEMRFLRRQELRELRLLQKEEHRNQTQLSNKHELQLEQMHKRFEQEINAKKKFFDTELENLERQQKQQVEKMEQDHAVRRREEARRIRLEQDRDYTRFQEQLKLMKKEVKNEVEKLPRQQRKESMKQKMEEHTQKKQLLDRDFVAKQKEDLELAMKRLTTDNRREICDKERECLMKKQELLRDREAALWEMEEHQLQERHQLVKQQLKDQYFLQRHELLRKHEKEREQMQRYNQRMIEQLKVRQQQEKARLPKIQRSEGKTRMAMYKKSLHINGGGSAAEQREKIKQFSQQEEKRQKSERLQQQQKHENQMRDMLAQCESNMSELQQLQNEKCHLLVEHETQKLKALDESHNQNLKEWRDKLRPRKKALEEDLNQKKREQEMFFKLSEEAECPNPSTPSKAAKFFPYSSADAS
Test [19] addresses Dual specificity mitogen-activated protein kinase kinase 1 (Homo sapiens) (UniProt Q02750). Nature of the test: Inhibition of recombinant full-length human MEK1 at 1 uM using unactive MAPK2 as substrate measured after 40 mins in presence of [gamma33P]ATP by scintillation counting method relative to control.

Calls of active or inactive are those of the source. The rule behind the calls is not given here.

Inhibitor of nuclear factor kappa-B kinase subunit alpha (Homo sapiens), sequence (O15111 whole entry): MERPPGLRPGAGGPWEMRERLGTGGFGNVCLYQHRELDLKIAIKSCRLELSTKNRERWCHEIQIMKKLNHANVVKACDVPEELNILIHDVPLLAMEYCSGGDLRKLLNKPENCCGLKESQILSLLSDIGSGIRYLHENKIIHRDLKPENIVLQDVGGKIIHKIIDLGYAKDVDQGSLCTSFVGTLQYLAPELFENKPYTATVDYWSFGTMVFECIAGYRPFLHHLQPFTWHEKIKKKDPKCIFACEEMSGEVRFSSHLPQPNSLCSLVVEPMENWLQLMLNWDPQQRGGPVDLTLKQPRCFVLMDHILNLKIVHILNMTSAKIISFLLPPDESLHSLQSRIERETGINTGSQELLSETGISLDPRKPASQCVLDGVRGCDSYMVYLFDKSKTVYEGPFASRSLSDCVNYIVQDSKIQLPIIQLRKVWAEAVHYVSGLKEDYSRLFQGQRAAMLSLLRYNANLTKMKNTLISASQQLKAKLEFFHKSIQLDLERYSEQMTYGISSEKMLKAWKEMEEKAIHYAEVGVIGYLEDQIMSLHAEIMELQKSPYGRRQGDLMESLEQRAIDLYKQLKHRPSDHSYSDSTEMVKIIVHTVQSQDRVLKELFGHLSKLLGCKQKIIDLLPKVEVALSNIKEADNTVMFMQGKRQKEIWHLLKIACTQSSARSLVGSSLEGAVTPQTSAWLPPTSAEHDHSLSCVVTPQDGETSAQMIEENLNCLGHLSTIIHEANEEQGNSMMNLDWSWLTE
Dual specificity mitogen-activated protein kinase kinase 1 (Homo sapiens), sequence (Q02750 whole entry): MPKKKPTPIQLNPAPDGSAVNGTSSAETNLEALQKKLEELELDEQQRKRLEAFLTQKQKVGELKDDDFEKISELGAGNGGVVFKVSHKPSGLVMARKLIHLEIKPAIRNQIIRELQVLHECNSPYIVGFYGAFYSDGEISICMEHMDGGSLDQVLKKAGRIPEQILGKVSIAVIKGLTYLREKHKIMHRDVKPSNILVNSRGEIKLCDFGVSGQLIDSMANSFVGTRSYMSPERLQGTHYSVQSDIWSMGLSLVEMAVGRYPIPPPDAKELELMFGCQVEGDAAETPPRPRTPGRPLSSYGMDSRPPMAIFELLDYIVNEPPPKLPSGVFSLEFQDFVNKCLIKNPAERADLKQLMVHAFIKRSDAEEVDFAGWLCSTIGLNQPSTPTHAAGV
Calcium/calmodulin-dependent protein kinase type IV (Homo sapiens), sequence (Q16566 whole entry): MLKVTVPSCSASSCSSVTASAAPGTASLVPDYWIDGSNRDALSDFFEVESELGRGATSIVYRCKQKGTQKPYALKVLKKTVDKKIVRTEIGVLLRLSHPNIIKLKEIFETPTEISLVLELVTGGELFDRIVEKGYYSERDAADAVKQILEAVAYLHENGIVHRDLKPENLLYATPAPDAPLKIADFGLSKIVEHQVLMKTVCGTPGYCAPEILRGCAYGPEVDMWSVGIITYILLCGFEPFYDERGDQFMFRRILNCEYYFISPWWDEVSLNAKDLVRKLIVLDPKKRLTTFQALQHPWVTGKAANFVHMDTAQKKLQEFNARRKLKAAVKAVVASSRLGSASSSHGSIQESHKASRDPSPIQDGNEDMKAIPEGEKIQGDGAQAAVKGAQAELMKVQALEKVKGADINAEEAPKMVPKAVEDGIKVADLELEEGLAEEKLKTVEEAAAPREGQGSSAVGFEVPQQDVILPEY
Protein kinase C theta type (Homo sapiens), sequence (Q04759 whole entry, looked up): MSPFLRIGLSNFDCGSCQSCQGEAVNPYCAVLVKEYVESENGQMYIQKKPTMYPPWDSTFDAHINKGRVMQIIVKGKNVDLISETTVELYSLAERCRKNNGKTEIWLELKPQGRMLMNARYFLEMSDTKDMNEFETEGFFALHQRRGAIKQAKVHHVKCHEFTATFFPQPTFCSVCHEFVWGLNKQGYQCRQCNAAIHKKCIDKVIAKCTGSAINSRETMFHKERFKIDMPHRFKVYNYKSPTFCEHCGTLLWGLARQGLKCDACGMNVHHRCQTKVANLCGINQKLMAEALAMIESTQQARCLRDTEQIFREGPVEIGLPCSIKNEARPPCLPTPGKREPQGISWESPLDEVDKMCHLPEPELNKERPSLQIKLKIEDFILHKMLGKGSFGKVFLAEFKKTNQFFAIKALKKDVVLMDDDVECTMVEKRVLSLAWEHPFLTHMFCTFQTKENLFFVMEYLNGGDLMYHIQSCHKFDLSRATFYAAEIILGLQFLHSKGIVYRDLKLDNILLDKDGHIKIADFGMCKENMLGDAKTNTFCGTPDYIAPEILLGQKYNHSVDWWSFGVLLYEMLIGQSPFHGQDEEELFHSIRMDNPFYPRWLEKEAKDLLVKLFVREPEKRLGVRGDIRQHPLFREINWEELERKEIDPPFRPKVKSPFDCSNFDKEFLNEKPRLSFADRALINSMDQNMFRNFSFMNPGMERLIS

Take `CN(C)C(=O)c1cc2cnc(Nc3ccc(NC(=O)CCCCCCCN=C=S)cc3)nc2n1C1CCCC1`: the inhibition (in general, the drop in the measured response relative to a control, in per cent) is 87% in test [1]; 53% in [6]; 21% in test [7]; -4% in [8]; 79% in test [9]; 53% in test [10]. For the same molecule, the inhibition in [11] was 5%; in [12], 15%; in [13] it was 47%; in test [14], 30%; in [15], -1%; in [16], 12%. For the same molecule, the values for the inhibition in test [17], in [18] and in test [19] were -3%, 71% and 22%, respectively. In test [2], the IC50 – broadly, the concentration at which inhibition is half-maximal – is 3.04 µM. Besides, the Activity in test [3] was 7.76%. Moreover, the result in test [4] and in test [5] was Active.
